CHO parental Ca: signal in parental CHO cells, OX1R antagonist counter-screen; parental CHO-K1, ATP-induced calcium, Fluo-8 fluorescence; 330,000 tested, 0.63% active; inhibition, % at 5.6 µM;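 active = inhibition above that plate's mean sample inhibition plus 3 SD, cut at about 26% in these data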;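 also: 0% = ATP-challenged DMSO wells and 100% = DMSO wells without ATP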
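Test system: untransfected parental CHO cell line. Compound: one dose, 5.6 µM nominal. Detection: intracellular calcium via Fluo-8 no-wash fluorescent dye. Measure: % inhibition. Benchmarks: ATP-challenged DMSO wells low, unchallenged DMSO wells high.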
OX1R antag-1: blocks the human orexin 1 receptor. 330,000 tested, 1.8% active. O43613. inhibition, % at 6.6 µM. OX1R-expressing cells, FRET antagonist read-out; in the data active = inhibition mostly above about 38%, no sharp cut-off; inactive = mostly below about 40%;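 also: 0% = agonist challenge alone and 100% = reference antagonist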
Target sequence (O43613 whole entry, looked up): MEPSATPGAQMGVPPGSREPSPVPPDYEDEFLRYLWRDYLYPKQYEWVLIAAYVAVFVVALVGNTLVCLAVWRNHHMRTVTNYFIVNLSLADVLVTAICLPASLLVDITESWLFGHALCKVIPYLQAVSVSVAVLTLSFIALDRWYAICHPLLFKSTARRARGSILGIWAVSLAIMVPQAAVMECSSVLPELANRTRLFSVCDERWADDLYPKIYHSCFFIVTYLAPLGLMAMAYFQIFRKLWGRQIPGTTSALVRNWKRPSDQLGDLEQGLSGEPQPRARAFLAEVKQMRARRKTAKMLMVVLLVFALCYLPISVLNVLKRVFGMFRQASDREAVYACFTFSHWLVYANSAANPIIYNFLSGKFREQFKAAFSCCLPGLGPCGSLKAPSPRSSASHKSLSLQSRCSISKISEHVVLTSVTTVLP
OX1R antag-2: antagonists of human orexin 1 receptor | O43613 | CHO/OX1R cells, Fluo-8 calcium fluorescence, orexin A | inhibition, % at 5 µM | 330,000 tested, 0.43% active;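 active = inhibition above its plate's threshold, mean inhibition of all tested compounds on the plate plus 3 SD, cut at about 37% in these data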;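 also: 0% = orexin A challenge wells and 100% = SB-334867-A antagonist wells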
GPR7 antag: blocks human GPR7 receptor signaling; AID 1861; inhibition, % at 4.4 µM; 290,000 tested, 1.1% active; GPR7-expressing cells, fluorescence antagonist assay; P48145; in the data active = inhibition above about 16%, passing the limit was not always enough;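 also: cells stimulated with the agonist NPW; 0% = agonist with vehicle and 100% = vehicle without agonist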
TAAR1 agonist: agonists of human TAAR1. Q96RJ0. activation, % at 3 µM. AID 624467. 360,000 tested, 0.99% active. CHO RD-HGA16 TAAR1, Fluo-8 calcium fluorescence; vehicle wells 0%, saturating PEA agonist 100%;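 active = activation above the mean activation of all test compounds in the run plus 3 SD, cut at about 38% in these data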
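Repeats: no replicates (n 1) | Material: CHO-derived RD-HGA16 cells with stable Gα16 and human TAAR1 | Technique: Kinetic Fluo-8 calcium fluorescence | Schedule: 17-24 h seeding, 75 min 37 °C dye, 30 min RT | Evaluation: % activation from peak over basal fluorescence ratio, DMSO-to-PEA scaled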
TAAR1 antagonist: human TAAR1 antagonism; inhibition, % at 3 µM; Q96RJ0; 360,000 tested, 1.5% active; AID 624466; CHO RD-HGA16 TAAR1, Fluo-8 calcium fluorescence, antagonist;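 active = inhibition above a per-plate cutoff, the mean inhibition of test compounds on that plate plus 3 SD, cut at about 49% in these data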;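 also: 0% = DMSO plus EC80 beta-PEA response and 100% = DMSO alone without agonist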
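Material: RD-HGA16 CHO cells with stable hTAAR1 and Gα16; Dosing: single nominal final test compound concentration of 3 µM; Schedule: seeding 17-24 h prior, 75-min 37 °C, 30-min RT dye loading; Detection: kinetic Fluo-8 calcium fluorescence measurement; Measure: % inhibition from peak post-agonist over basal fluorescence ratio; Benchmarks: vehicle and agonist controls.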
* hit, by the source's call; nt = no result given. Compounds with a hit are over-represented: about 4.6% of the library has one in this group of screens.

SMILES	CHO parental Ca	OX1R antag-1	OX1R antag-2	GPR7 antag	TAAR1 agonist	TAAR1 antagonist
NC(Cc1ccc(C(F)(F)F)cc1)c1csc(Nc2cc(NCc3ccco3)ncn2)n1 (stereo not given)	nt	nt	nt	nt	38*	29
Fc1ccc(-n2nnc(-c3cccnc3)n2)cc1	-18	28	-12	-9	1	-4
CCOC(=O)c1c(NC(=O)CSc2nc3ccccc3s2)sc(C(C)=O)c1C	36*	33	-11	-4	4	-10
O=C(O)c1cccc(NS(=O)(=O)c2ccc(S(=O)(=O)N3CCOCC3)cc2)c1	nt	nt	nt	-10	0	-14
Cc1cc(C)cc(-n2cccc2/C=C2/C(=N)N3C(=NC2=O)SN=C3S(C)(=O)=O)c1	-1	51*	-5	-1	0	30
O=C(Nc1ccc(Oc2ccccc2)cc1)C1CCN(c2c3c(nc4ncnn24)CCC3)CC1	49*	27	36*	-17	28	57*
CC(C)CC(c1nnnn1Cc1cccs1)N1CCN(c2nc3ccccc3s2)CC1 (stereo not given)	-26	14	-16	-12	5	6
COc1ccc(N2CCN(c3nc(Nc4ccc(F)cc4)nc(OC)n3)CC2)cc1	nt	nt	nt	-3	nt	nt
COc1ccc(CNC(=O)C2(C)Cc3c(-c4ccc(N(C)C)cc4)ccnc3O2)cc1OC (stereo not given)	nt	nt	nt	nt	-2	-34
CCc1ccccc1NC(=O)CSc1nc2n[nH]c(C)c2c(=N)n1-c1cccc(OC)c1	-26	46*	16	-9	5	21
O=C(O)c1ccc(-c2nn3c(=O)cc(N4CCNCC4)nc3s2)cc1	nt	nt	nt	nt	0	-3
CCOC(=O)c1cc2c(=O)n3ccccc3nc2n(CCCOC)c1=NC(C)=O	-4	51*	-14	-4	1	11
COc1ccc2oc(=O)c(-c3nnc(NCc4ccco4)s3)cc2c1	-9	24	-26	-4	9	10
Cc1cc2nc(C(C)(C)C)c(CC3CCCCC3)n2c(C)c1Br	nt	nt	nt	nt	0	-7
Cc1ccc(NC(=O)c2ccc(Cl)c(NC(=O)c3cccs3)c2)cc1	-12	24	-21	-2	-1	6
Cc1cc(C)c(NC(=O)CSc2cccc[n+]2[O-])c(C)c1	-7	5	-8	nt	1	-1
CC[N+](CC)(CC)CCCCOc1ccc2c(c1)C(=O)c1cc(OCCCC[N+](CC)(CC)CC)ccc1-2	-7	57*	-6	-14	0	-13
COc1ccc(OC2CCN(S(=O)(=O)c3ccc(OC)cc3)CC2)cc1	36*	0	27	34	5	2
O=C(Cc1ccccc1)NCC(=O)N1CCc2ccccc2C1	-11	0	-9	-5	-1	-7
Cc1cc(C(=O)CSc2nc3ccccc3[nH]2)c(C)n1Cc1ccco1	49*	77*	25	0	10	44
CC(OC(=O)c1ccc([N+](=O)[O-])s1)C(=O)NC1CCCCC1C (stereo not given)	-17	38*	-5	nt	0	-3
CCOC(=O)c1cc2c(=O)n3ccccc3nc2n(C(C)C)c1=NC(=O)c1ccco1	-8	29	-24	-8	5	3
CCOc1ccc(NC(=O)CSCc2cnn(-c3ccccc3)c2-n2cccc2)cc1	-12	76*	-37	1	0	8
CCN(CC)S(=O)(=O)c1cccc(NC(=O)CSc2nc3ccccc3[nH]2)c1	31*	53*	44*	-9	9	19
S=C(NCCC(c1ccccc1)c1ccccc1)Nc1ccccc1Cl	-24	46	-2	21	7	50*
SMILES	CHO parental Ca	OX1R antag-1	OX1R antag-2	GPR7 antag	TAAR1 agonist	TAAR1 antagonist
Cc1cc(C)cc([C@H]2C[C@]34CN(C(=O)OC(C)(C)C)S(=O)(=O)[C@H]3C[C@H]2O4)c1	nt	nt	nt	nt	-2	3
Cc1nn(-c2ccccc2)c2c1C(O)n1c(nc3ccccc31)S2 (stereo not given)	-18	21	-21	8	17	50*
COc1ccccc1NC(=O)c1cnc(Nc2ccccc2OC)c2ccccc12	-33	74*	-11	-20	0	16
Cc1nc(SCc2ccc(Cl)c(Cl)c2)n[nH]1	nt	nt	nt	-15	-1	-6
COc1cc(C(=S)N2CCC(Cc3ccccc3)CC2)ccc1OCC(N)=O	-5	4	5	18	-1	-10
O=C(Nc1ccncc1)c1ccc(Cl)c(S(=O)(=O)N2CCc3ccccc32)c1	44*	50*	34	nt	15	63*
CCN1CCN(c2ncnc3c2cnn3-c2ccccc2)CC1	-4	13	-23	-4	1	9
NC(=O)N/N=C/c1ccc([N+](=O)[O-])o1	4	66*	-3	nt	2	-13
O=C(CSc1ccccc1Cl)N1CCC(c2nc3ccccc3s2)CC1	-11	33	-22	-8	13	20
CCOc1ccc(Cn2nnc(C(=O)NCc3ccc(OC)cc3)c2N)cc1	-3	15	4	0	50*	13
C[C@@H](CO)NC(=O)c1[nH]cnc1C(=O)Nc1cccc(Cl)c1	nt	nt	nt	nt	5	-2
O=C(COC(=O)[C@H](Cc1ccccc1)N1C(=O)c2ccccc2C1=O)Nc1ccc2c(c1)OCO2	-1	37	-1	1	15	56*
C/C(=N\Nc1ccc(S(N)(=O)=O)cc1[N+](=O)[O-])c1ccco1	16	41*	8	-11	-3	3
COC(=O)[C@]12C[C@H](CC(=O)N3CCC(c4ccccc4)CC3)C(=O)N(Cc3ccc4c(c3)OCO4)C1=C[C@H](C(C)(C)C)O[C@@H]2C	nt	nt	nt	nt	-2	-35
COc1ccc(Cc2cc(NCc3ccccc3)c3ncn(C(C)C)c3c2)cc1	-28	9	-46	nt	38*	16
C=CCn1c(SCC(=O)Nc2ccc3c(c2)OCO3)nnc1-c1ccccc1	-14	47	-22	-10	1	-3
CCOC(=O)c1ccc(NC(=O)c2nc[nH]c2C(=O)N(C)Cc2ccccc2)cc1	-18	57*	-7	nt	6	48
C[C@@H]1CN([C@@H](C)CO)C(=O)CCCn2nncc2CO[C@H]1CN(C)Cc1ccc2c(c1)OCCO2	nt	nt	nt	nt	0	-13
O=c1c2cc(Br)ccc2nc(-c2cccc(C(F)(F)F)c2)n1O	28	39	20	-6	46*	-9
CCN(CC)c1ncnc2c1ncn2[C@H]1CN(Cc2cccnc2)C[C@@H](CO)O1	nt	nt	nt	nt	0	-16
